Screening data: PubChem, several laboratories
The entries come from a sample that favours hits as a whole.
NALP1 yeast inh: NALP1 inhibition; S. cerevisiae NALP1/ASC/caspase-1 growth, X-gal OD620, 72 h; actives 0.61% (n = 280,000); inhibition, % at 10 µM; in the data active = inhibition mostly above about 24%, no sharp cut-off; inactive = mostly below about 32%
L major viab: Leishmania major promastigote growth inhibition; Leishmania major promastigotes, resazurin fluorescence viability; inhibition, % at 10 µM; actives 9% (n = 200,000); AID 1063; in the data active = inhibition above about 50%;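 also: promastigotes grown with compound for 44 hours at 28 °C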
Calb FLC: C. albicans growth modulation with fluconazole. C. albicans CaCi-2 + fluconazole, Alamar Blue growth, 48 h. growth inhibition, % (concentration not given with the values). actives 0.57% (n = 300,000). AID 1979;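 active = growth inhibition above about 58% in most replicates, limit read from the data, passing the limit was not always enough; inconclusive = exactly half the replicates above a set limit; inactive = most replicates below a set limit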;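 also: all wells also contain fluconazole at 8 µg/ml as a sub-toxic cotreatment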
NALP3 yeast inh: inhibitors of NALP3 inflammasome in yeast; Yeast reconstituted NLRP3/ASC/caspase-1, beta-gal luminescence, 24 h; inhibition, % at 10 µM; actives 0.39% (n = 330,000);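 active = inhibition of 50% or more; inactive = inhibition below 50%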
T cruzi repl: T. cruzi replication inhibition; T. cruzi beta-gal in NIH3T3, luminescence, 90 h; actives 1.4% (n = 300,000); AID 1885; inhibition, % (concentration not given with the values);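 active = mean inhibition across valid replicates above about 55%, limit read from the data; inconclusive = mean below that limit but half or more replicates reach it; inactive = mean below it, under half of replicates reach it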;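 also: signal also drops with host cell toxicity which is not excluded here; higher percent means less beta-gal luminescence so fewer parasites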
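Test system: β-gal T. cruzi (Tulahuen C4) inside NIH/3T3 cells / Quantity: 5,000 cells/well / Measured by: luminescence from GalScreen with 0.05% NP40, read after 60 min / Medium: DMEM plus 2% FBS / Measure: parasite load inhibition, % / Reagent: Tulahuen C4 trypomastigotes, 5000/well / Schedule: co-culture of at least 90 h after 3 h attachment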
PolyA inh: blocks polyadenylation in yeast reporter cells | S. cerevisiae SKY197-pL101 polyadenylation reporter, beta-gal luminescence; efflux-impaired pdr1/pdr3 knockout yeast; score 100 = 6 SD above DMSO | activity score, % at 12 µM | actives 0.02% (n = 300,000) | AID 1875;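 active = lowest replicate activity score at least 50, where 100 means six control SD above control mean; inconclusive = lowest score under 50 but half or more replicates reach 50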;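 also: yeast exposed to compound for 9 h at 30 °C; higher score means more reporter readthrough which indicates perturbed polyadenylation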
Of the large screens only hits and unclear results are named; the others gave an inactive call.

COc1cccc(OC)c1C(=O)OCCCOC(=O)c1c(OC)cccc1OC	NALP1 yeast inh 28 (no result: L major viab)
COc1ccc(-c2nnc(SCC(=O)N(Cc3ccccc3)C(C)(C)C)o2)cc1OC	L major viab 57.5
COCCNc1c(-c2ccc(OC)cc2)nc2ccc(Cl)cn12	L major viab 76
Cc1ccc(-c2noc(CSc3nnc(Cc4cccs4)n3-c3ccccc3)n2)cc1	none
Cc1ccc2oc(=O)c3cnn(CC(=O)NC4CCN(Cc5ccccc5)CC4)c3c2c1	T cruzi repl 57
CNCCCCOc1ccc(C(C)(C)C)cc1Cl	L major viab 97.9, T cruzi repl 59.1
O=C(NCC1CCCO1)C1CCN(S(=O)(=O)c2cccc3cccnc23)CC1 (configuration not stated)	none (no result: Calb FLC, T cruzi repl, PolyA inh)
Cc1c(Cl)cccc1NC(=O)C1Cc2ccccc2CN1C(=O)c1ccccc1 (configuration not stated)	none
CCOC(=O)c1ccc(N2CCN(c3ccccc3F)CC2)c(NC(=O)Nc2ccccc2)c1	L major viab 97
COc1cccc(N2CCN(C3CCCC(C)C3)CC2)c1 (configuration not stated)	L major viab 69
Cc1cc(OCCCn2ccnc2)ccc1C(C)C	L major viab 99, T cruzi repl 74
Cc1ccc(S(=O)(=O)CCC(=O)OCc2ccc(Cl)cc2)cc1	L major viab 55
COC(=O)[C@]1(Cc2ccccc2)N[C@H](CN(C)S(=O)(=O)c2ccc(-c3ccccc3)cc2)[C@@H]2C(=O)N(Cc3ccccc3)C(=O)[C@@H]21	none (no result: NALP1 yeast inh, L major viab, Calb FLC, T cruzi repl, PolyA inh)
O=C(O)CC(CN1C(=O)c2ccccc2C1=O)c1ccccc1 (configuration not stated)	none (no result: NALP1 yeast inh, L major viab)
O=C(Nc1ccc(Cl)c(S(=O)(=O)N2CCOCC2)c1)c1cccs1	none (no result: NALP1 yeast inh, L major viab, Calb FLC, T cruzi repl, PolyA inh)
N=c1n(CC(=O)c2cccc([N+](=O)[O-])c2)c2ccccc2n1Cc1ccccc1	L major viab 62.6
CN(C)S(=O)(=O)c1ccc(NC(=S)NC(=O)C2CCC2)cc1	none (no result: L major viab)
Cc1cc(O)c(-c2cc(C(=O)NCc3ccc4c(c3)OCO4)[nH]n2)cc1C	none
Cc1ccc(NC(=O)Cc2ncc(C(F)(F)F)cc2Cl)cc1Cl	none
Cc1ccc(N(CC(O)Cn2c3ccccc3c3ccccc32)S(C)(=O)=O)cc1 (configuration not stated)	none
COc1ccc(F)cc1C(=O)C1CCCN(Cc2c[nH]c3ccccc23)C1 (configuration not stated)	Calb FLC inconclusive
COc1ccc(OC)c(NC(=O)CCNS(=O)(=O)c2ccc3c(c2)c(=O)n(C)c(=O)n3C)c1	none
Cn1c(CNc2nc3ccccc3n2CCN2CCCCC2)nc2ccccc21	L major viab 99.4, Calb FLC inconclusive
C=CCn1c(=NC(=O)c2ccc(S(=O)(=O)N3CCc4ccccc4C3)cc2)sc2cc(S(N)(=O)=O)ccc21	Calb FLC inconclusive
COc1ccc(C2=NN(C(=O)COC(=O)c3ccc(S(C)(=O)=O)c([N+](=O)[O-])c3)C(c3ccco3)C2)cc1 (configuration not stated)	none (no result: NALP1 yeast inh, L major viab, Calb FLC, T cruzi repl, PolyA inh)
CCCOc1ccc(C(=O)CCN2CCN(C(=O)OCC)CC2)cc1	L major viab 96 (no result: Calb FLC, NALP3 yeast inh, T cruzi repl, PolyA inh)
CCOC(=O)c1cccc(NC(=O)c2ccccc2C)c1	none
CCc1c(C(=O)Nc2ccc(C)c(C)c2)[nH]c(C)c1C(C)=O	none (no result: L major viab)
O=C(C1=C[C@H](c2csc3ccccc23)C[C@H](OCCCCO)O1)N1CCN(Cc2ccccc2)CC1	NALP1 yeast inh 30.4
Cn1cc(CCNCc2cn[nH]c2-c2ccc(-c3ccccc3)cc2)cn1	none (no result: NALP1 yeast inh, L major viab)
O=C(Nc1nnc(SCc2ccccc2)s1)c1cccs1	none
C(=N\Nc1nc(-c2ccccc2)cs1)/c1cccnc1	L major viab 91
COc1cc(OC)cc(C(=O)NNC(=O)c2cc3ccccc3cc2O)c1	Calb FLC 81 (no result: L major viab)
CCOC(=O)c1sc(=NC(=O)c2ccco2)n(C)c1C	Calb FLC 105.5 (no result: T cruzi repl, PolyA inh)
CCN(CC)CC#CCC(O)(c1ccccc1)c1ccccc1	L major viab 77
COc1ccc2c(-c3ccccc3)cc(=O)[nH]c2c1	none
Cc1ccc(S(=O)(=O)/N=S(\C)CC2CC2(Cl)Cl)cc1 (configuration not stated)	none
Cc1noc(/C=C/c2ccco2)c1S(=O)(=O)N1CCC(C(=O)NC(C)c2ccccc2)CC1 (configuration not stated)	none
COc1cc2nc(N(C)C)nc(N)c2cc1OC	L major viab 99.9, T cruzi repl 62.8
CN(C)/C=C(/C(=O)c1ccccc1)n1cncn1	none
CCOc1ccc(S(=O)(=O)Nc2ccccc2C(=O)N(C)C2CCN(C)CC2)cc1	none (no result: NALP1 yeast inh, L major viab, Calb FLC, T cruzi repl, PolyA inh)
COc1ccc(C2C3=C(Nc4ncnn42)c2ccccc2CC3)cc1OC (configuration not stated)	none
Cc1ccc(C)c(OCCCN2CCCC2)c1	L major viab 98
Cc1nc(SCc2ccc(F)cc2)n[nH]1	none (no result: L major viab)
COc1ccc(/C=N/OCC(=O)NC(c2ccccc2)c2ccccc2)cc1OC	L major viab 100, T cruzi repl 57
CCn1cc(C(=O)NCc2ccncc2)c(=O)c2cc(F)c(N3CCN(C(=O)c4ccco4)CC3)cc21	none (no result: L major viab)
COC(=O)c1ccc(NC(=O)NC2CCCCC2)cc1	L major viab 52.2
Cc1ccc(C)c(S(=O)(=O)NCCN2CCOCC2)c1	none (no result: L major viab)
c1cn2c(Nc3ccc4c(c3)OCCO4)c(-c3ccc(N4CCOCC4)cc3)nc2cn1	none (no result: NALP1 yeast inh, L major viab)
CCCN(CC(=O)Nc1ccccc1C)C(=O)C1CC(=O)N(c2cccc(C)c2C)C1 (configuration not stated)	none (no result: NALP1 yeast inh, L major viab, Calb FLC)
Nc1nc(NCCCN2CCOCC2)nc(NCc2ccccc2)c1[N+](=O)[O-]	none (no result: L major viab)
COc1cnc(-c2ccccn2)nc1Sc1cccc(Cl)c1	L major viab 100.4, Calb FLC 91.0
CCOC(=O)N1CCN(CC(=O)Nc2ccc([N+](=O)[O-])cc2C(=O)Nc2ccccc2F)CC1	L major viab 75.2
Oc1ccc(/C=N/Nc2ccc(C(F)(F)F)cn2)cc1	none
O=C(NC1CC(=O)N(c2cccc(F)c2)C1)C(=O)c1c[nH]c2ccccc12 (configuration not stated)	none (no result: NALP1 yeast inh, L major viab)
Cc1ccc(S(=O)(=O)N2CCN(c3ccc4nnc(-c5ccccc5)n4n3)CC2)cc1	L major viab 74.9 (no result: Calb FLC, NALP3 yeast inh, T cruzi repl, PolyA inh)
COC(=O)C1C(=O)NC(SC)=C(C#N)C1c1ccccc1F (configuration not stated)	L major viab 82 (no result: T cruzi repl)
CC(C)COP(=O)(OCC(C)C)C(Nc1ccccc1)c1ccc(F)cc1 (configuration not stated)	L major viab 93
COc1cc(OC)c(NS(=O)(=O)c2cccc(C(=O)OCC(=O)NCC3CCCO3)c2)cc1Cl (configuration not stated)	L major viab 80
CCOc1ccc(CN(C)CC(=O)Nc2ccccc2C(=O)NC2CC2)cc1	none (no result: NALP1 yeast inh, L major viab, Calb FLC, T cruzi repl, PolyA inh)
COc1ccc(-c2cc3ccccc3oc2=O)cc1NC(=O)c1ccc([N+](=O)[O-])o1	L major viab 85, T cruzi repl 56
CCOC(=O)c1c(NC(=S)NC)sc2c1CC(C)(C)SC2	Calb FLC 91
Cc1cc(O)ccc1N1C(=O)c2cccc3cc([N+](=O)[O-])cc(c23)C1=O	L major viab 88, T cruzi repl 67
CC(NC(=O)Cn1cccc1C(=O)c1ccccc1)c1ccc2c(c1)OCCO2 (configuration not stated)	L major viab 89
CC(C)CNC(=S)Nc1ccc(Oc2ccccc2)cc1	none
CCCCN(C)C(=O)CC(NS(=O)(=O)c1ccc(NC(C)=O)cc1)C(C)C (configuration not stated)	L major viab 50
